From ChEMBL document CHEMBL1158348, “Aroylpropionic acid based 2,5-disubstituted-1,3,4-oxadiazoles: synthesis and their anti-inflammatory and analgesic activities” (Eur J Med Chem, 2009)

What was measured:
Rattus norvegicus [1] = experiment: Antiinflammatory activity in po dosed Wistar rat assessed as inhibition of carrageenan-induced paw odema at dose equivalent to 20 mg/kg of ibuprofen pretreated 30 mins pre-carrageenan challenge measured after 3 hrs; assay type: functional
Procedure, shortened: (§1)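 Rats 150–200 g, groups of six. Drug given orally as a suspension in 0.5% w/v aqueous sodium CMC; control group untreated. 30 min later, 0.1 mL of 1% carrageenan injected sub-plantar into the left hind paw. Paw volume measured by plethysmometer before treatment (V0) and at intervals (Vt). Inhibition computed from (Vt−V0) of treated vs control. Values are mean ± S.E.M.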

Rattus norvegicus [2] = experiment: Antiinflammatory activity in po dosed Wistar rat assessed as inhibition of carrageenan-induced paw odema at dose equivalent to 20 mg/kg of ibuprofen pretreated 30 mins pre-carrageenan challenge measured after 2 hrs; assay type: functional; procedure, shortened: as §1
Rattus norvegicus [3] = experiment: Gastrointestinal toxicity in po dosed Wistar rat assessed ulcer index at dose equivalent to 60 mg/kg of ibuprofen after 17 hrs; assay type: organism-based; parameters: dose 60 mg/kg, route oral; conditions: in vivo
Procedure, shortened: (§2)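 Wistar rats (150–200 g), groups of six, fasted 8 h, then given a single oral dose (60 mg kg-1 ibuprofen or molar equivalent of test compound; control received vehicle only). Sacrificed 17 h later with food and water available. Gastric mucosa examined under 4× binocular magnifier, scored 0–4 by lesion/ulcer number and size. Severity index = treated group mean score minus control mean score.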

Gastric mucosa [4] = experiment: Inhibition of lipid peroxidation assessed as malondialdehyde level per 100 mg of gastric mucosa isolated from po dosed Wistar rat treated dose equivalent to 60 mg/kg equivalent to ibuprofen by UV spectrophotometry; assay type: functional
Procedure, shortened: (§3)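 Rats 150–200 g, groups of six, fasted 8 h, then given a single oral dose and killed 17 h later with food and water available. Gastric mucosa scraped, 100 mg homogenised in ice-cold 1.15% KCl. SDS, pH 3.5 acetate buffer and 0.8% TBA added, heated at 95 °C for 60 min. Extracted with n-butanol/pyridine 15:1, A532 read; MDA in nmol/100 mg tissue.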

Mus musculus [5] = experiment: Analgesic activity in po dosed Swiss albino mouse assessed as inhibition of acetic acid-induced writhing response at dose equivalent to 20 mg/kg of ibuprofen pretreated 3 hrs before acetic acid challenge; assay type: functional; parameters: scale not given: the % may be the effect or the level left
Procedure, shortened: (§4)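 Mice 25–30 g of either sex, groups of six. Drug given orally as a suspension in 0.5% w/v aqueous sodium CMC, 3 h before 1% v/v acetic acid i.p. at 1 mL per 100 g body weight. Writhings counted over 10 min. Protection (%) = 100 − (test/control writhings × 100). Values are mean ± S.E.M., with ANOVA then t-test.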

Rattus norvegicus [6] = experiment: Antiinflammatory activity in Wistar rat assessed as inhibition of carrageenan-induced paw odema at 20 mg/kg, po pretreated 30 mins pre-carrageenan challenge measured after 8 hrs; assay type: functional; procedure, shortened: as §1
Gastric mucosa [7] = experiment: Inhibition of lipid peroxidation assessed as malondialdehyde level per 100 mg of gastric mucosa isolated from Wistar rat treated 60 mg/kg, po by UV spectrophotometry; assay type: functional; procedure, shortened: as §3
Mus musculus [8] = experiment: Analgesic activity in Swiss albino mouse assessed as inhibition of acetic acid-induced writhing response at 20 mg/kg, po pretreated 3 hrs before acetic acid challenge; assay type: functional; parameters: scale not given: the % may be the effect or the level left; procedure, shortened: as §4
Rattus norvegicus [9] = experiment: Antiinflammatory activity in Wistar rat assessed as inhibition of carrageenan-induced paw odema at 20 mg/kg, po pretreated 30 mins pre-carrageenan challenge measured after 4 hrs; assay type: functional; procedure, shortened: as §1
Rattus norvegicus [10] = experiment: Antiinflammatory activity in Wistar rat assessed as inhibition of carrageenan-induced paw odema at 20 mg/kg, po pretreated 30 mins pre-carrageenan challenge measured after 3 hrs; assay type: functional; procedure, shortened: as §1
Rattus norvegicus [11] = experiment: Antiinflammatory activity in Wistar rat assessed as inhibition of carrageenan-induced paw odema at 20 mg/kg, po pretreated 30 mins pre-carrageenan challenge measured after 2 hrs; assay type: functional; procedure, shortened: as §1
Rattus norvegicus [12] = experiment: Gastrointestinal toxicity in Wistar rat assessed ulcer index at 60 mg/kg, po after 17 hrs; assay type: organism-based; parameters: dose 60 mg/kg, route oral; conditions: in vivo; procedure, shortened: as §2

| Structure (SMILES) | inhibition in vivo (Rattus norvegicus [1]) [%] | inhibition in vivo (Rattus norvegicus [2]) [%] | UI (Rattus norvegicus [3]) | Activity (Gastric mucosa [4]) [nmol] | Activity (Mus musculus [5]) [%] | other results |
| --- | --- | --- | --- | --- | --- | --- |
| Cc1ccc(C(=O)CCc2nnc(-c3ccccc3)o2)c(C)c1 | 58 | 36 | – | – | – | – |
| Cc1ccc(C(=O)CCc2nnc(-c3ccc([N+](=O)[O-])cc3)o2)c(C)c1 | 69.1 | 40 | 0.87 | 4.42 | 47.2 | – |
| CC(C)Cc1ccc(C(C)C(=O)O)cc1 (stereo unspecified) [IBUPROFEN] | – | – | – | – | – | inhibition in vivo at 20 mg/kg (Rattus norvegicus [6]): 46.7%; Activity (Gastric mucosa [7]): 7.51 nmol; Activity (Mus musculus [8]): 72.5%; inhibition in vivo at 20 mg/kg (Rattus norvegicus [9]): 65.5%; inhibition in vivo at 20 mg/kg (Rattus norvegicus [10]): 90.1%; inhibition in vivo at 20 mg/kg (Rattus norvegicus [11]): 80.9%; UI (Rattus norvegicus [12]): 1.95 |
| Cc1ccc(C(=O)CCc2nnc(COc3ccc4ccccc4c3)o2)cc1 | 49.4 | 24.7 | – | – | – | – |
| Cc1ccc(C(=O)CCc2nnc(-c3ccc(Cl)cc3)o2)cc1 | 81.5 | 62.7 | 0.98 | 4.25 | 58.89 | – |
| Cc1ccc(C(=O)CCc2nnc(COc3ccccc3)o2)cc1 | 42 | 25.3 | – | – | – | – |
| Cc1ccc(C(=O)CCc2nnc(-c3ccccc3Cl)o2)c(C)c1 | 60.5 | 33.5 | 0.89 | 4.15 | 56.8 | – |
| Cc1ccc(C(=O)CCc2nnc(-c3ccccc3)o2)cc1 | 49.3 | 33.3 | – | – | – | – |
| COc1ccc(-c2nnc(CCC(=O)c3ccc(C)cc3)o2)cc1OC | 72.6 | 53.3 | 0.87 | 3.85 | 62.39 | – |
| COc1ccc(-c2nnc(CCC(=O)c3ccc(C)cc3C)o2)cc1OC | 75.3 | 58.7 | 1.12 | 5.12 | 56.1 | – |
| Cc1ccc(C(=O)CCc2nnc(COc3cccc4ccccc34)o2)cc1 | 37 | 24 | – | – | – | – |
| COc1ccc(-c2nnc(CCC(=O)c3ccc(C)cc3C)o2)cc1 | 88.9 | 62.7 | 0.65 | 3.79 | 66.25 | – |
| COc1ccc(-c2nnc(CCC(=O)c3ccc(C)cc3)o2)cc1 | 89.5 | 69.3 | 0.7 | 3.15 | 69.8 | – |
| O=C(CCc1nnc(COc2ccc3ccccc3c2)o1)c1ccccc1 | 51 | 29.8 | – | – | – | – |
| Cc1ccc(C(=O)CCc2nnc(Cc3ccccc3)o2)c(C)c1 | 50 | 25.3 | – | – | – | – |
| O=C(CCc1nnc(-c2ccc(Cl)cc2)o1)c1ccccc1 | 81.5 | 42 | 1.12 | 5.32 | 63 | – |
| Cc1ccc(C(=O)CCc2nnc(COc3ccccc3)o2)c(C)c1 | 45.7 | 27.6 | – | – | – | – |
| O=C(CCc1nnc(-c2ccccc2Cl)o1)c1ccccc1 | 35.8 | 26.9 | – | – | – | – |
| Cc1ccc(C(=O)CCc2nnc(-c3ccc([N+](=O)[O-])cc3)o2)cc1 | 60.5 | 52 | 0.95 | 3.95 | 53.43 | – |
| Cc1ccc(C(=O)CCc2nnc(-c3ccccc3Cl)o2)cc1 | 57.3 | 36.2 | – | – | – | – |
| O=C(CCc1nnc(-c2ccccc2)o1)c1ccccc1 | 29.4 | 18.7 | – | – | – | – |
| Cc1ccc(C(=O)CCc2nnc(Cc3ccccc3)o2)cc1 | 51.9 | 24.7 | – | – | – | – |
| O=C(CCc1nnc(-c2ccc([N+](=O)[O-])cc2)o1)c1ccccc1 | 62.7 | 40.9 | 0.98 | 4.95 | 58.2 | – |
| Cc1ccc(C(=O)CCc2nnc(-c3ccc(Cl)cc3)o2)c(C)c1 | 72.6 | 53.3 | 0.71 | 3.26 | 60.42 | – |
